# What was measured:
# Assay type in all cases: functional
# Escherichia coli [1] = test: Ratio of chloromycin MIC to compound MIC for Escherichia coli DH52 after 24 hrs by two-fold serial dilution method
# Saccharomyces cerevisiae = test: Antimicrobial activity against Saccharomyces cerevisiae by two-fold serial dilution method
# Procedure, shortened: (§1)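 MIC read by broth microdilution in microdilution plates.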
# Aspergillus flavus = test: Antimicrobial activity against Aspergillus flavus after 24 hrs by two-fold serial dilution method; procedure, shortened: as §1
# Candida albicans = test: Antimicrobial activity against Candida albicans after 24 hrs by two-fold serial dilution method; procedure, shortened: as §1
# Shigella dysenteriae = test: Antimicrobial activity against Shigella dysenteriae after 24 hrs by two-fold serial dilution method
# Pseudomonas aeruginosa = test: Antimicrobial activity against Pseudomonas aeruginosa after 24 hrs by two-fold serial dilution method; procedure, shortened: as §1
# Escherichia coli [2] = test: Antimicrobial activity against Escherichia coli DH52 after 24 hrs by two-fold serial dilution method; settings: DH52, 24 h
# [3] = Antimicrobial activity against Bacillus proteus after 24 hrs by two-fold serial dilution method; procedure, shortened: as §1
# Micrococcus luteus = test: Antimicrobial activity against Micrococcus luteus ATCC 4698 after 24 hrs by two-fold serial dilution method; settings: ATCC 4698, 24 h
# Bacillus subtilis = test: Antimicrobial activity against Bacillus subtilis after 24 hrs by two-fold serial dilution method; procedure, shortened: as §1
# Staphylococcus aureus [4] = test: Antimicrobial activity against methicillin-resistant Staphylococcus aureus N315 after 24 hrs by two-fold serial dilution method; settings: N315, 24 h
# Staphylococcus aureus [5] = test: Antimicrobial activity against Staphylococcus aureus ATCC 25923 after 24 hrs by two-fold serial dilution method; settings: ATCC 25923, 24 h
Compound,Ratio (Escherichia coli [1]),MIC (Saccharomyces cerevisiae) [µg/mL],MIC (Aspergillus flavus) [µg/mL],MIC (Candida albicans) [µg/mL],MIC (Shigella dysenteriae) [µg/mL],MIC (Pseudomonas aeruginosa) [µg/mL],MIC (Escherichia coli [2]) [µg/mL],MIC [3] [µg/mL],MIC (Micrococcus luteus) [µg/mL],MIC (Bacillus subtilis) [µg/mL],MIC (Staphylococcus aureus [4]) [µg/mL],MIC (Staphylococcus aureus [5]) [µg/mL]
Cl.Cl.Cl.Cl.Cl.Cl.O=C1c2cccc3c(Br)ccc(c23)C(=O)N1N(Cc1cn(Cc2ccc(Cl)cc2Cl)nn1)Cc1cn(Cc2ccc(Cl)cc2Cl)nn1,2,> 512,32,> 512,> 512,> 512,4,> 512,256,> 512,> 512,> 512
Cl.Cl.Cl.Cl.O=C1c2cccc3c(Br)ccc(c23)C(=O)N1N(Cc1cn(Cc2ccccc2Cl)nn1)Cc1cn(Cc2ccccc2Cl)nn1,2,> 512,> 512,64,> 512,> 512,4,> 512,128,> 512,512,> 512
O=C1c2cccc3c(Br)ccc(c23)C(=O)N1N(Cc1cn(Cc2ccc(Cl)c(Cl)c2)nn1)Cc1cn(Cc2ccc(Cl)c(Cl)c2)nn1,2,64,> 512,256,> 512,256,1,512,> 512,> 512,> 512,> 512
O=C1c2cccc3c(Br)ccc(c23)C(=O)N1N(Cc1cn(Cc2ccc([N+](=O)[O-])cc2)nn1)Cc1cn(Cc2ccc([N+](=O)[O-])cc2)nn1,–,> 512,> 512,> 512,> 512,> 512,256,> 512,512,256,> 512,> 512
CCCCn1cc(CN(Cc2cn(CCCC)nn2)N2C(=O)c3cccc4c(Br)ccc(c34)C2=O)nn1,–,> 512,64,> 512,> 512,> 512,> 512,> 512,> 512,> 512,> 512,> 512
O=C1c2cccc3c(Br)ccc(c23)C(=O)N1N(Cc1cn(Cc2ccc(Cl)cc2Cl)nn1)Cc1cn(Cc2ccc(Cl)cc2Cl)nn1,2,> 512,32,> 512,> 512,> 512,8,> 512,256,> 512,> 512,> 512
O=C1c2cccc3c(Br)ccc(c23)C(=O)N1N(Cc1cn(Cc2cccc(F)c2)nn1)Cc1cn(Cc2cccc(F)c2)nn1,–,> 512,32,> 512,> 512,> 512,16,> 512,256,> 512,> 512,> 512
O=C1c2cccc3c(Br)ccc(c23)C(=O)N1N(Cc1cn(Cc2ccccc2F)nn1)Cc1cn(Cc2ccccc2F)nn1,–,> 512,64,> 512,> 512,> 512,32,> 512,256,> 512,> 512,> 512
Cl.Cl.Cl.Cl.O=C1c2cccc3c(Br)ccc(c23)C(=O)N1N(Cc1cn(Cc2ccc(Cl)cc2)nn1)Cc1cn(Cc2ccc(Cl)cc2)nn1,2,> 512,256,> 512,256,512,2,> 512,32,256,512,256
O=C1c2cccc3c(Br)ccc(c23)C(=O)N1N(Cc1cn(Cc2ccc(F)cc2F)nn1)Cc1cn(Cc2ccc(F)cc2F)nn1,–,> 512,> 512,> 512,> 512,> 512,64,> 512,512,256,> 512,> 512
Cl.Cl.Cl.Cl.Cl.Cl.O=C1c2cccc3c(Br)ccc(c23)C(=O)N1N(Cc1cn(Cc2ccc(Cl)c(Cl)c2)nn1)Cc1cn(Cc2ccc(Cl)c(Cl)c2)nn1,2,32,> 512,256,> 512,256,0.5,256,512,512,256,256
Cl.Cl.O=C1c2cccc3c(Br)ccc(c23)C(=O)N1N(Cc1cn(Cc2ccc(F)cc2F)nn1)Cc1cn(Cc2ccc(F)cc2F)nn1,–,> 512,> 512,512,> 512,> 512,32,> 512,512,128,> 512,> 512

# Reference: ChEMBL document CHEMBL3098102, “1,2,3-Triazole-derived naphthalimides as a novel type of potential antimicrobial agents: synthesis, antimicrobial activity, interaction with calf thymus DNA and human serum albumin” (Bioorg Med Chem Lett, 2014)
